Most compounds without a hit are left out; they make up all but 0.9% or so of the library.
MT1-MMP act inh: blockers of MT1-MMP proenzyme processing, primary screen, HT1080 RFP-PRO-GFP cells, GFP/RFP fluorescence | GFP/RFP ratio change, % at 20 µM | 360,000 compounds, 0.061% hits | Matrix metalloproteinase-14 (Homo sapiens), P50281 | GFP/RFP ratio fluorescence, overnight; percent of plate control window, DMSO zero;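 active = GFP/RFP ratio change of at least 30% with cell ATP level not reduced by more than half and red fluorescence within 50% of control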
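Assay system: HT1080 RFP-PRO-GFP cells. Benchmarks: DMSO vehicle wells and RFP-L50D-GFP reporter cell wells. Times: overnight cell settling, then overnight compound exposure, 37 °C, 5% CO2. Compound: 20 µM single dose, 1% DMSO. Read-out basis: GFP/RFP fluorescence ratio.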
DDE Tn7 FP inh: inhibitors of Tn7 peptide binding to fibrin DD(E), primary screen, biochemical, fluorescence polarization, human fibrin, Tn7 probe; inhibition, % at 8.3 µM; FP displacement of FITC-Tn7 peptide from fibrin DD(E); 0% = median of compound wells per plate; 370,000 compounds, 0.13% hits; AID 720508, 2013; Fibrinogen beta chain (Homo sapiens), P02675;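 active = inhibition above the mean of compounds falling within the control limits plus 3 SD of them, cut at about 14% in these data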
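system = human fibrin DD(E) protein | quantity = DD(E) 2 µM final | medium = Tris/NaCl/CaCl2 buffer, pH 7.8 | also added = labelled Tn7 tracer, 0.1 µM | compound dosing = single point at 8.3 µM | timing = compound with protein 10 min, then 3 h after probe, room temperature | signal = FP measurement | benchmarks = Aha-Tn7 high control | repeats = one replicate per compound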
DDE Tn6 FP inh: inhibitors of Tn6 peptide binding to fibrin DD(E), primary screen, biochemical, fluorescence polarization, human fibrin, Tn6 probe; inhibition, % at 8.3 µM; Fibrin DD(E) TRITC-Tn6 fluorescence polarization displacement; 370,000 compounds, 0.21% hits;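 active = inhibition above a per-campaign cutoff: mean of compounds within control limits plus 3 SD, cut at about 15% in these data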
SKN-1 inh: suppressors of acrylamide-induced Pgst-4::GFP reporter in worms, primary screen, SKN-1 inhibitor project, whole organism, uHTS, GFP/RFP fluorescence ratio, strain VP596 | C. elegans VP596 Pgst-4::GFP/RFP ratio, 24 h | inhibition, % at 21.8 µM | 360,000 compounds, 0.49% hits;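 active = interference check ratio from 0.5 to 1.5 plus GFP to RFP signal ratio inhibition reaching or exceeding a fixed threshold, cut at about 30% in these data, passing the limit was not always enough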
PolyA inhibitor: polyadenylation inhibitors in yeast reporter cells, primary screen, luminescence, S. cerevisiae | S. cerevisiae SKY197-pL101 polyadenylation reporter, beta-gal luminescence; efflux-impaired pdr1/pdr3 knockout yeast; score 100 = 6 SD above DMSO | 300,000 compounds, 0.02% hits | activity score, % at 12 µM | AID 1875, 2009;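 active = lowest replicate activity score at least 50, where 100 means six control SD above control mean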;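 also: yeast exposed to compound for 9 h at 30 °C; higher score means more reporter readthrough which indicates perturbed polyadenylation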
DAGLB inhibitor: DAGLB lipase inhibitors, primary screen, biochemical, fluorescence, HTS | Diacylglycerol lipase-beta (Homo sapiens), Q8NCG7 | HEK293T DAGLB membrane lysate, EnzChek fluorogenic substrate | inhibition, % at 5.17 µM | 340,000 compounds, 0.059% hits; in the data active = inhibition above about 34%
Target sequence (Q8NCG7 whole entry, looked up): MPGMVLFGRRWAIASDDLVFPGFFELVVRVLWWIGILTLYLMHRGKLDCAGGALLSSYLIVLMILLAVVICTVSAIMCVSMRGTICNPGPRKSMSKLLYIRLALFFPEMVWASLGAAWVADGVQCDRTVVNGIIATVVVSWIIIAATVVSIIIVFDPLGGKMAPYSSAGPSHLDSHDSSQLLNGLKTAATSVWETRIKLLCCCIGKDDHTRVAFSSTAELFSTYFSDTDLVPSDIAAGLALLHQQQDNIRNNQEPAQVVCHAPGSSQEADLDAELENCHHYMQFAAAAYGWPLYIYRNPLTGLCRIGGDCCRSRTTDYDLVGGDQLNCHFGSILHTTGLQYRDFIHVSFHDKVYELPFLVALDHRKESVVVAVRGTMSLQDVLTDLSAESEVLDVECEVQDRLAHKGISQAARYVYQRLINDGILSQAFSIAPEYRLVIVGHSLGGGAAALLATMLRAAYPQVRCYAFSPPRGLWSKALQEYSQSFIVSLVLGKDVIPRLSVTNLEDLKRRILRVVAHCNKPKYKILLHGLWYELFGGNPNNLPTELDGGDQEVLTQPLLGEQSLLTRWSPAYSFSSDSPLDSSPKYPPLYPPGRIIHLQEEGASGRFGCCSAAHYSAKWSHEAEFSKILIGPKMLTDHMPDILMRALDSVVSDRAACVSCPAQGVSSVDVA
DDE Tn6 FP ctr: counter-screen hit for Tn6 peptide-fibrin DD(E) binding disruption | shares compounds with DDE Tn6 FP inh | TRITC-Tn6 fluorescence polarization displacement; 0% = median of compound wells, not DMSO | inhibition, % at 8.3 µM | 680 compounds, 2% hits;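 active = inhibition above the mean of test compounds lying between the control limits plus 3 SD of those, cut at about 14% in these data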
Tn6 DDE conf: inhibitors of Tn6 peptide binding to fibrin DD(E), confirmation, biochemical, fluorescence polarization, human fibrin, Tn6 probe | shares compounds with DDE Tn6 FP inh | FP displacement of TRITC-Tn6 peptide from DD(E); 0% = per-plate median of test wells | inhibition, % at 8.3 µM | 680 compounds, 10% hits | AID 720631, 2013;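 active = inhibition above the mean of compounds lying within the control limits plus 3 SD, cut at about 16% in these data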
Hits are given with their value; - = inactive; . = not tested or not shown.

SMILES	MT1-MMP act inh	DDE Tn7 FP inh	DDE Tn6 FP inh	SKN-1 inh	PolyA inhibitor	DAGLB inhibitor	DDE Tn6 FP ctr	Tn6 DDE conf
O=S1(=O)c2ccc(Br)cc2OC[C@@H](Cc2ccccc2)N1Cc1cn(Cc2ccc(F)cc2)nn1	.	-	-	.	.	.	.	.
CCN(CC)c1ccc(C(=C2C=CC(=[N+](CC)CC)C=C2)c2ccccc2)cc1	-	-	-	-	.	-	.	.
Nc1ncnc2c1CN(Cc1ccccc1)CC2	-	-	65	-	.	-	-	-
CN1C(=O)c2cc(NC(=O)c3ccccc3)ccc2OC[C@H]2O[C@@H](CC(=O)NCC3CC3)CC[C@@H]21	.	-	-	.	.	.	.	.
COc1ccccc1CN1CC(C(=O)NCCc2ccc(C)o2)CCC1=O (centres undefined)	-	-	20.2	-	-	-	-	-
CSc1cccc(NC(=O)NCc2cccc(CNC(=O)Nc3cccc(SC)c3)c2)c1	-	-	27.0	-	-	-	-	-
O=C(Cn1cc([N+](=O)[O-])cn1)N1CCc2ccccc2C1	-	-	15	-	-	-	-	-
O=c1ccc2c(-c3ccccc3)c3ccc(O)cc3oc-2c1	-	-	68	-	-	-	53	38
COc1ccc(C(=O)NCc2ccncc2)cc1OC	-	-	-	-	-	-	.	.
Cc1cc(Br)ccc1SCC(=O)OCC(=O)NCc1ccco1	-	-	15.4	-	-	-	-	-
COc1ccc(OC)c(S(=O)(=O)N2CCCC(c3noc(-c4ccc(C)cc4)n3)C2)c1 (centres undefined)	.	-	-	.	.	.	.	.
O=C(c1cc2ccccc2o1)N1CCCC1	-	-	17	-	-	-	-	-
Nc1ccn(C2OC(CO)C(O)C2O)c(=O)n1 (centres undefined)	-	-	-	-	.	.	.	.
COC(=O)[C@H](C)NC(=O)[C@@H]1CCCN1C(=O)CNP(=O)(OCc1ccccc1)OCc1ccccc1	.	-	-	.	.	.	.	.
CCc1cc(=O)oc2c3c(cc(OCC(=O)NCCCn4ccnc4)c12)OC(C)(C)CC3	-	-	15.3	-	-	-	-	-
C[C@@H](O[Si](c1ccccc1)(c1ccccc1)C(C)(C)C)[C@H]1C(=O)N[C@H](Cc2cn(S(=O)(=O)c3ccccc3)c3ccccc23)C(=O)N1C	.	-	-	.	.	.	.	.
O=C(N/N=C/c1ccc(O)cc1)c1ccncc1	-	-	-	-	-	-	.	.
CCC1=C(CC2NCCc3ccccc32)CC2c3cc(OC)c(OC)cc3CCN2C1 (centres undefined)	-	-	23.5	-	.	-	-	-
O=C(O)CSc1nnnn1-c1ccc2c(c1)OCCO2	-	-	-	-	-	-	.	.
c1cc(-c2ccoc2)n2ccnc2c1	-	-	23.1	-	.	.	-	-
O=C1CC(Nc2ccc(N3CCOCC3)cc2)C(=O)N1Cc1ccccc1 (centres undefined)	-	-	20.2	-	-	-	-	-
COc1ccc(C2=Nn3c(nnc3-c3ccncc3)SC2)cc1OC	-	-	19	-	-	-	-	-
